These results are taken from ChEMBL document CHEMBL1121844, “Synthesis and preliminary antitumor evaluation of 5-iminodoxorubicin” (1981).

What all share (assay type): functional
For experiment [1], the system named is L1210. The experiment in a line: Dose required to inhibit the DNA synthesis in leukemia L1210 cells. The note with it: Mus musculus, read-out: ED50 (the source's name).
The test system of experiment [2] is L1210. The experiment in a line: Dose required to inhibit the RNA synthesis in leukemia L1210 cells. The note with it: Mus musculus, read-out: ED50 (the source's name).
Experiment [3] deals with Mus musculus. The experiment in a line: Compound was evaluated for antitumor activity in mice injected intraperitoneal with leukemia P-388 cells, treated on days 5, 9, and 13th day at 6.25 mg/kg. The procedure, abridged: (§1)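 Mice received leukemia P-388 cells intraperitoneally on day 0. The specified dose was then given ip on days 5, 9 and 13. Read-out was % T/C, the survival time of treated mice relative to untreated controls. A T/C of 120% or more was defined as active.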

The subject of experiment [4] is Mus musculus. The experiment in a line: Compound was evaluated for antitumor activity in mice injected intraperitoneal with leukemia P-388 cells, treated on days 5, 9, and 13 th day at 50 mg/kg. The essentials: as §1
Experiment [5] has as its system Mus musculus. The experiment in a line: Compound was evaluated for antitumor activity in mice injected intraperitoneal with leukemia P-388 cells, treated on days 5, 9, and 13th day at 12.5 mg/kg. The essentials:
as §1

The subject of experiment [6] is Mus musculus. The experiment in a line: Compound was evaluated for antitumor activity in mice injected intraperitoneal with leukemia P-388 cells, treated on days 5, 9, and 13th day at 25 mg/kg. The essentials:
as §1

For a further experiment, the species on record is Rattus norvegicus. The experiment in a line: Compound was evaluated for augmentation of rat liver microsomal oxygen consumption relative to doxorubicin.
The subject of a further experiment is Nucleic Acid. Description: Thermal denaturation for stabilization of helical DNA by the compound.
Experiment [7] concerns Mus musculus. Description: Compound was evaluated for antitumor activity in mice injected intraperitoneal with leukemia P-388 cells, treated on days 5, 9, and 13 th day at 1 mg/kg. The essentials:
as §1

The test system of experiment [8] is Mus musculus. Description: Compound was evaluated for antitumor activity in mice injected intraperitoneal with leukemia P-388 cells, treated on days 5, 9, and 13 th day at 2 mg/kg. The procedure, abridged:
as §1

Experiment [9] concerns Mus musculus. Description: Compound was evaluated for antitumor activity in mice injected intraperitoneal with leukemia P-388 cells, treated on days 5, 9, and 13 th day at 4 mg/kg. The essentials: as §1
The test system of experiment [10] is Mus musculus. The experiment in a line: Compound was evaluated for antitumor activity in mice injected intraperitoneal with leukemia P-388 cells, treated on days 5, 9, and 13 th day at 8 mg/kg. The essentials:
as §1

In experiment [11] the test system is Mus musculus. Description: Compound was evaluated for antitumor activity in mice injected intraperitoneal with leukemia P-388 cells, treated on days 5, 9, and 13 th day at 16 mg/kg. The essentials:
as §1

The test system of experiment [12] is Mus musculus. The experiment in a line: Compound was evaluated for antitumor activity in mice injected intraperitoneal with leukemia P-388 cells, treated on days 5, 9, and 13th day at 5.4 mg/kg. The procedure, abridged: as §1
Experiment [13] deals with Mus musculus. The experiment in a line: Compound was evaluated for antitumor activity in mice injected intraperitoneal with leukemia P-388 cells, treated on days 5, 9, and 13th day at 5.76 mg/kg. The procedure, abridged:
as §1

For experiment [14], the system named is Mus musculus. Description: Compound was evaluated for antitumor activity in mice injected intraperitoneal with leukemia P-388 cells, treated on days 5, 9, and 13th day at 6 mg/kg. The procedure, abridged:
as §1

Experiment [15] relates to Mus musculus. Description: Compound was evaluated for antitumor activity in mice injected intraperitoneal with leukemia P-388 cells, treated on days 5, 9, and 13th day at 9.6 mg/kg. The procedure, abridged: as §1
The test system of experiment [16] is Mus musculus. Description: Compound was evaluated for antitumor activity in mice injected intraperitoneal with leukemia P-388 cells, treated on days 5, 9, and 13th day at 9 mg/kg. The procedure, abridged:
as §1

Experiment [17] relates to Mus musculus. Description: Compound was evaluated for antitumor activity in mice injected intraperitoneal with leukemia P-388 cells, treated on days 5, 9, and 13 th day at 24 mg/kg. The procedure, abridged:
as §1

Experiment [18] has as its system Mus musculus. Description: Compound was evaluated for antitumor activity in mice injected intraperitoneal with leukemia P-388 cells, treated on days 5, 9, and 13th day at 1.5 mg/kg. The essentials:
as §1

Experiment [19] relates to Mus musculus. Description: Compound was evaluated for antitumor activity in mice injected intraperitoneal with leukemia P-388 cells, treated on days 5, 9, and 13th day at 1.94 mg/kg. The essentials: as §1
In experiment [20] the test system is Mus musculus. Description: Compound was evaluated for antitumor activity in mice injected intraperitoneal with leukemia P-388 cells, treated on days 5, 9, and 13th day at 12 mg/kg. The procedure, abridged:
as §1

For experiment [21], the system named is Mus musculus. The experiment in a line: Compound was evaluated for antitumor activity in mice injected intraperitoneal with leukemia P-388 cells, treated on days 5, 9, and 13th day at 16 mg/kg. The procedure, abridged:
as §1

Experiment [22] deals with Mus musculus. Description: Compound was evaluated for antitumor activity in mice injected intraperitoneal with leukemia P-388 cells, treated on days 5, 9, and 13th day at 3.24 mg/kg. The essentials: as §1
Experiment [23] concerns Mus musculus. Description: Compound was evaluated for antitumor activity in mice injected intraperitoneal with leukemia P-388 cells, treated on days 5, 9, and 13th day at 3.46 mg/kg. The procedure, abridged: as §1
The test system of experiment [24] is Mus musculus. The experiment in a line: Compound was evaluated for antitumor activity in mice injected intraperitoneal with leukemia P-388 cells, treated on days 5, 9, and 13th day at 3 mg/kg. The procedure, abridged:
as §1

The test system of experiment [25] is Mus musculus. Description: Compound was evaluated for antitumor activity in mice injected intraperitoneal with leukemia P-388 cells, treated on days 5, 9, and 13th day at 4 mg/kg. The procedure, abridged:
as §1

The test system of experiment [26] is Mus musculus. Description: Compound was evaluated for antitumor activity in mice injected intraperitoneal with leukemia P-388 cells, treated on days 5, 9, and 13th day at 8 mg/kg. The procedure, abridged: as §1
Experiment [27] has as its system Mus musculus. The experiment in a line: Compound was evaluated for antitumor activity in mice injected intraperitoneal with leukemia P-388 cells, treated on days 5, 9, and 13th day at 2 mg/kg. The procedure, abridged: as §1

pEC50: −log10 of the molar value.

On to `COc1cccc2c1C(=N)c1c(O)c3c(c(O)c1C2=O)C[C@@](O)(C(=O)CO)C[C@@H]3OC1CC(N)C(O)C(C)O1.Cl` (stereo partly specified), for which the pEC50 is 5.70 with L1210 [1] and 5.68 in the experiment with L1210 [2]. Further, the T/C in the experiment on Mus musculus [3] amounted to 122%; in the experiment on Mus musculus [4], 173%; in the experiment on Mus musculus [5], 132%; in the experiment on Mus musculus [6] it was 155%. In the experiment listed under Rattus norvegicus, this compound yielded an Augmentation of 7.5%. Moreover, in the experiment on Nucleic Acid, the ΔTm was 6.9 °C.
Turning to `COc1cccc2c1C(=O)c1c(O)c3c(c(O)c1C2=O)C[C@@](O)(C(=O)CO)C[C@@H]3O[C@H]1C[C@H](N)[C@H](O)[C@H](C)O1.Cl` [DOXORUBICIN HYDROCHLORIDE], the figures for the pEC50 in the experiment on L1210 [1] and in the experiment with L1210 [2] were 5.82 and 6.15, respectively. Besides, the T/C in the experiment with Mus musculus [7] stood at 123%; with Mus musculus [8], 130%; in the experiment with Mus musculus [9], 144%; in the experiment with Mus musculus [10], 162%; in the experiment with Mus musculus [11], 125%. In the experiment listed under Rattus norvegicus, this compound displayed an Augmentation of 100%. Moreover, the thermal shift (ΔTm) with Nucleic Acid was 13.4 °C.
On to `COc1cccc2c1C(=N)c1c(O)c3c(c(O)c1C2=O)C[C@@](O)(C(C)=O)C[C@@H]3OC1CC(N)C(O)C(C)O1.Cl` (stereo partly specified), for which the figures for the pEC50 in the experiment on L1210 [1] and with L1210 [2] were 5.80 and 5.89, respectively. Further, the T/C with Mus musculus [12] is 161%; with Mus musculus [13] it was 186%; in the experiment on Mus musculus [14], 124%; in the experiment on Mus musculus [15], 180%; with Mus musculus [16], 157%; in the experiment with Mus musculus [17], 126%. The T/C in the experiment with Mus musculus [18] is listed as 126%; in the experiment with Mus musculus [19], 137%; with Mus musculus [20] it was 116%; in the experiment with Mus musculus [21], 140%; in the experiment on Mus musculus [22], 150%; with Mus musculus [23], 177%. In the experiment on Mus musculus [24], this compound came in with a T/C of 130%. Further, the Augmentation in the experiment filed under Rattus norvegicus was 8.2%. The shift in melting temperature (ΔTm) in the experiment on Nucleic Acid was 6.2 °C.
`COc1cccc2c1C(=O)c1c(O)c3c(c(O)c1C2=O)C[C@@](O)(C(C)=O)C[C@@H]3O[C@H]1C[C@H](N)[C@H](O)[C@H](C)O1.Cl` [DAUNORUBICIN HYDROCHLORIDE]: the pEC50 is 6.00 with L1210 [1] and 6.52 in the experiment on L1210 [2]. The T/C in the experiment on Mus musculus [25] is recorded as 126%; with Mus musculus [26], 129%; in the experiment with Mus musculus [27], 123%; in the experiment on Mus musculus [11], 123%. Also, in the experiment listed under Rattus norvegicus, the Augmentation is 109%.
